Source: ChEMBL document CHEMBL2169868, “Flavone-based novel antidiabetic and antidyslipidemic agents” (J Med Chem, 2012)

Experiments:
Syrian golden hamster [1] = assay: Reduction in body weight in high fructose and high-fat diet fed dyslipidemic Syrian golden hamster model at 30 mg/kg/day, po for 7 days; format: functional, Mesocricetus auratus; set-up: scale not given: the % may be the effect or the level left
How it was run: (§1)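 HFD-fed Syrian golden hamsters, six per group, fed a high-fructose diet. Oral dosing in 1% gum acacia for 7 days. Sham group received vehicle. Plasma TG was measured and body weight tracked. Results given as % change versus HFD control.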

Mus musculus [2] = assay: Antidiabetic activity in diabetic C57BL/KsJ db/db mouse model assessed as reduction in postprandial glucose level in hyperglycemia at 10 mg/kg, po measured 2 hrs post dose; format: functional; set-up: scale not given: the % may be the effect or the level left
How it was run: (§2)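 db/db mice (C57BL/KsJ, 12−18 weeks, 40−50 g; selected by glucose 200−350 mg/dL) dosed orally daily for 10 consecutive days at 1, 3, 10, 25 or 50 mg/kg; postprandial blood glucose profile recorded on day 6 with food access interrupted; mean % change versus vehicle in 5 animals per group; Student t test.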

Syrian golden hamster [3] = assay: Antidyslipidemic activity in high fructose and high-fat diet fed dyslipidemic Syrian golden hamster model assessed as reduction in LDL-cholesterol level at 10 mg/kg/day, po for 7 day, po; format: functional, Mesocricetus auratus; set-up: scale not given: the % may be the effect or the level left
How it was run: (§3)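 Syrian golden hamsters fed high-fructose high-fat diet; oral dosing in 1% gum acacia at 10, 30, 100 mg/kg (or 25 mg/kg) for 7 days, sham control given vehicle; plasma TG, cholesterol, LDL-C, HDL-C, glycerol and NEFA (kits), lipoprotein lipase activity and body weight; % change versus HFD control, six hamsters per group.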

Syrian golden hamster [4] = assay: Antidyslipidemic activity in high fructose and high-fat diet fed dyslipidemic Syrian golden hamster model assessed as reduction in LDL-cholesterol level at 30 mg/kg/day, po for 7 day, po; format: functional, Mesocricetus auratus; set-up: scale not given: the % may be the effect or the level left; how it was run: as §3
Rattus norvegicus [5] = assay: Volume of distribution in Sprague-Dawley rat at 25 mg/kg, po by LC-MS/MS method; format: ADME, organism-based; set-up: dose 25 mg/kg, route oral; details: in vivo
How it was run: (§4)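 Male Sprague−Dawley rats given a single 25 mg/kg oral dose (aqueous 0.5% methyl cellulose suspension for one compound). Blood drawn from 0.08 to 48 h. LC-MS/MS, linear range 0.78−400 ng/mL.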

Syrian golden hamster [6] = assay: Antidyslipidemic activity in high fructose and high-fat diet fed dyslipidemic Syrian golden hamster model assessed as increase in lipoprotein lipase level at 30 mg/kg/day, po for 7 day, po; format: functional, Mesocricetus auratus; how it was run: as §3
Syrian golden hamster [7] = assay: Antidyslipidemic activity in high fructose and high-fat diet fed dyslipidemic Syrian golden hamster model assessed as increase in HDL-cholesterol level at 10 to 100 mg/kg/day for 7 days; format: functional, organism-based; details: Mesocricetus auratus; how it was run: as §3
Syrian golden hamster [8] = assay: Antidyslipidemic activity in high fructose and high-fat diet fed dyslipidemic Syrian golden hamster model assessed as increase in lipoprotein lipase level at 10 mg/kg/day, po for 7 day, po; format: functional, Mesocricetus auratus; how it was run: as §3
Rattus norvegicus [9] = assay: AUC in Sprague-Dawley rat at 25 mg/kg, po by LC-MS/MS method; details: in vivo
[10] = Mean residence time in Sprague-Dawley rat at 25 mg/kg, po by LC-MS/MS method; format: ADME, organism-based; set-up: dose 25 mg/kg, route oral; details: in vivo; how it was run: as §4
Mus musculus [11] = assay: Antidiabetic activity in diabetic C57BL/KsJ db/db mouse model assessed as improvement in glucose tolerance in hyperglycemia at 25 mg/kg, po measured 2 hrs post dose; format: functional
Syrian golden hamster [12] = assay: Antidyslipidemic activity in high fructose and high-fat diet fed dyslipidemic Syrian golden hamster model assessed as reduction in cholesterol level at 10 mg/kg/day, po for 7 day, po; format: functional, Mesocricetus auratus; set-up: scale not given: the % may be the effect or the level left; how it was run: as §3
Syrian golden hamster [13] = assay: Antidyslipidemic activity in high fructose and high-fat diet fed dyslipidemic Syrian golden hamster model assessed as reduction in triglyceride level at 30 mg/kg/day, po for 7 day, po; format: functional, Mesocricetus auratus; set-up: scale not given: the % may be the effect or the level left; how it was run: as §1
Syrian golden hamster [14] = assay: Antidyslipidemic activity in high fructose and high-fat diet fed dyslipidemic Syrian golden hamster model assessed as reduction in cholesterol level at 30 mg/kg/day, po for 7 day, po; format: functional, Mesocricetus auratus; set-up: scale not given: the % may be the effect or the level left
Mus musculus [15] = assay: Antidiabetic activity in diabetic C57BL/KsJ db/db mouse model assessed as reduction in postprandial glucose level in hyperglycemia at 3 mg/kg, po measured 2 hrs post dose; format: functional; set-up: scale not given: the % may be the effect or the level left; how it was run: as §2
Syrian golden hamster [16] = assay: Antidyslipidemic activity in high fructose and high-fat diet fed dyslipidemic Syrian golden hamster model assessed as reduction in LDL-cholesterol level at 25 mg/kg/day for 7 days; format: functional, Mesocricetus auratus; set-up: scale not given: the % may be the effect or the level left; how it was run: as §3
[17] = Elimination half life in Sprague-Dawley rat at 2.5 mg/kg, iv by LC-MS/MS method; format: ADME, organism-based; set-up: dose 2.5 mg/kg, route intravenous; details: in vivo, read-out: beta t1/2 (converted)
How it was run: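 Male Sprague−Dawley rats given a single 2.5 mg/kg iv dose; one formulation was DMF/PG/water (2:4:4), 0.2 μ filtered. Blood drawn from 0.08 to 48 h. Plasma assayed by LC-MS/MS with linear range 0.78−400 ng/mL.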

Syrian golden hamster [18] = assay: Antidyslipidemic activity in high fructose and high-fat diet fed dyslipidemic Syrian golden hamster model assessed as increase in HDL-cholesterol level at 25 mg/kg/day for 7 days; format: functional, Mesocricetus auratus
[19] = Plasma clearance in Sprague-Dawley rat at 25 mg/kg, po by LC-MS/MS method; format: ADME, organism-based; set-up: dose 25 mg/kg, route oral; how it was run: as §4
[20] = Tmax in Sprague-Dawley rat at 25 mg/kg, po by LC-MS/MS method; format: ADME, organism-based; set-up: dose 25 mg/kg, route oral; details: in vivo; how it was run: as §4
Mus musculus [21] = assay: Antidiabetic activity in diabetic C57BL/KsJ db/db mouse model assessed as reduction in postprandial glucose level in hyperglycemia at 25 mg/kg, po measured 2 hrs post dose; format: functional; set-up: scale not given: the % may be the effect or the level left; how it was run: as §2
Mus musculus [22] = assay: Reduction in body weight in diabetic C57BL/KsJ db/db mouse model in hyperglycemia at 25 mg/kg, po qd for 10 days relative to untreated control; format: functional; set-up: scale not given: the % may be the effect or the level left
How it was run: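 db/db mice (C57BL/KsJ, 12−18 weeks, 40−50 g, glucose 200−350 mg/dL), housed at 23 ± 2.0 °C on a 12 h light cycle. Oral dosing daily for 10 days. Blood glucose checked each morning through day 9. Body weight recorded daily from day 1 to day 10. Mean % change versus vehicle, 5 mice per group; Student t test.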

Mus musculus [23] = assay: Antihyperglycemic activity in diabetic C57BL/KsJ db/db mouse model assessed as reduction in plasma insulin level in hyperglycemia at 25 mg/kg, po qd for 10 days; format: functional; set-up: scale not given: the % may be the effect or the level left
How it was run: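 db/db mice dosed orally every day for 10 days. On day 11, retro-orbital blood was drawn and plasma insulin measured. Mean % change versus vehicle-treated control, 5 mice per group; Student t test.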

Syrian golden hamster [24] = assay: Antidyslipidemic activity in high fructose and high-fat diet fed dyslipidemic Syrian golden hamster model assessed as reduction in triglyceride level at 100 mg/kg/day, po for 7 days; format: functional, Mesocricetus auratus; set-up: scale not given: the % may be the effect or the level left; how it was run: as §1
Mus musculus [25] = assay: Antidiabetic activity in diabetic C57BL/KsJ db/db mouse model assessed as improvement in glucose tolerance in hyperglycemia at 10 mg/kg, po measured 2 hrs post dose; format: functional
Syrian golden hamster [26] = assay: Antidyslipidemic activity in high fructose and high-fat diet fed dyslipidemic Syrian golden hamster model assessed as reduction in body weight at 25 mg/kg/day for 7 days; format: functional, Mesocricetus auratus; set-up: scale not given: the % may be the effect or the level left; how it was run: as §3
Mus musculus [27] = assay: Antidiabetic activity in diabetic C57BL/KsJ db/db mouse model assessed as reduction in postprandial glucose level in hyperglycemia at 1 mg/kg, po measured 2 hrs post dose; format: functional; set-up: scale not given: the % may be the effect or the level left; how it was run: as §2
Syrian golden hamster [28] = assay: Antidyslipidemic activity in high fructose and high-fat diet fed dyslipidemic Syrian golden hamster model assessed as reduction in glycerol level at 100 mg/kg/day, po for 7 days; format: functional, Mesocricetus auratus; set-up: scale not given: the % may be the effect or the level left; how it was run: as §3

Vd (Rattus norvegicus [5]): 107.41 L/kg | AUC (Rattus norvegicus [9]): 1798.22 ng·h/mL | MRT [10]: 30.3 h | half-life [17]: 606 min | CL/F [19]: 62.5 mL/min/kg | Tmax [20]: 8 h
SMILES: CC(C)(C)NC[C@H](O)COc1ccc2c(=O)cc(-c3cc(OCc4ccccc4)cc(OCc4ccccc4)c3)oc2c1
Activity (Syrian golden hamster [1]): 10.2% | Activity (Mus musculus [2]): 28.8% | Activity (Syrian golden hamster [3]): 21.1% | Activity (Syrian golden hamster [4]): 34.6% | Activity (Syrian golden hamster [6]): 31.2% | Activity (Syrian golden hamster [7]): Dose-dependent effect | Activity (Syrian golden hamster [8]): 13.2% | Activity (Mus musculus [11]): 44.6% | Activity (Syrian golden hamster [12]): 13.8% | Activity (Syrian golden hamster [13]): 39.8% | Activity (Syrian golden hamster [14]): 27.2% | Activity (Mus musculus [15]): 22.1% | Activity (Syrian golden hamster [16]): 30.1% | Activity (Syrian golden hamster [18]): 20.5% | Activity (Mus musculus [21]): 38.3% | Activity (Mus musculus [22]): 28.2% | Activity (Mus musculus [23]): 53.4% | Activity (Syrian golden hamster [24]): 76.3% | Activity (Mus musculus [25]): 39.9% | Activity (Syrian golden hamster [26]): 14.3% | Activity (Mus musculus [27]): 14.8% | Activity (Syrian golden hamster [28]): 50.5%
